In ChEMBL document CHEMBL4689842, “EUbOPEN Chemogenomics Library wave 1” (2021):

How the values were obtained:
Assay type in all cases: toxicity, cell-based
[1] = system: Fibroblast; experiment: Multiplex assay against human fibroblast
Summary of the method: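 Compound was added to live cells that had been stained at seeding with Hoechst33342, BioTracker Green Microtubule Cytoskeleton Dye, MitoTracker Red and Annexin V Alexa Fluor 680, and imaging followed on a CQ1 microscope at 37°C and 5% CO2. CellPathfinder machine-learning gating divided cells into Hoechst high-intensity objects or normal cells, normal cells into healthy, pyknosed or fragmented nuclei, and pyknosed cells into mitotic or apoptotic. Tubulin, mitochondrial-mass and membrane-permeability phenotypes are per cents of healthy-nucleus cells.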

[2] = system: U2OS; experiment: Incucyte cell viability with U2OS; conditions: human, 10 µM, compound concentration 10 uM; further: filed as whole numbers so only -1 and 0 and 1 occur
[3] = system: HEK-293T; experiment: Incucyte cell viability with HEK293T; conditions: human, 10 µM, compound concentration 10 uM; further: filed as whole numbers so only -1 and 0 and 1 occur
[4] = 24 h, 10 µM, compound concentration 10 uM, replicate 1
[5] = 24 h, 10 µM, compound concentration 10 uM, replicate 2
[6] = 48 h, 1 µM, compound concentration 1 uM, replicate 1
[7] = 48 h, 1 µM, compound concentration 1 uM, replicate 2
[8] = 48 h, 10 µM, compound concentration 10 uM, replicate 1
[9] = 48 h, 10 µM, compound concentration 10 uM, replicate 2
[10] = 6 h, replicate number 1, timepoint 6 hours
[11] = 12 h, replicate number 1, timepoint 12 hours
[12] = 18 h, replicate number 1, timepoint 18 hours
[13] = 24 h, replicate number 1, timepoint 24 hours

Structure (SMILES): CC(C)c1cc(Nc2nc(N3CCC[C@H](N)C3)ncc2C(N)=O)cc(C(C)C)n1
- Population Mitochondria Different-Phenotype (%) [1, 4]: 44%
- Population Mitotic Cells (%) [1, 4]: 36%
- Population Normal (%) [1, 4]: 75%
- Population Pyknosed Nuclei (%) [1, 4]: 31%
- Population Tubulin-Different-Phenotype (%) [1, 4]: 82%
- Total Cell Count [1, 4]: 92
- Population Apoptotic (%) [1, 5]: 84%
- Population Fragmented Nuclei (%) [1, 5]: 23%
- Population Healthy Nuclei (%) [1, 5]: 23%
- Population Hoechst High Intensity Objects (%) [1, 5]: 17%
- Population Membrane Permeable-Phenotype (%) [1, 5]: 100%
- Population Mitochondria Different-Phenotype (%) [1, 5]: 90%
- Population Mitotic Cells (%) [1, 5]: 16%
- Population Normal (%) [1, 5]: 82%
- Population Pyknosed Nuclei (%) [1, 5]: 53%
- Population Tubulin-Different-Phenotype (%) [1, 5]: 100%
- Total Cell Count [1, 5]: 57
- Population Apoptotic (%) [1, 6]: 70%
- Population Fragmented Nuclei (%) [1, 6]: 29%
- Population Healthy Nuclei (%) [1, 6]: 40%
- Population Hoechst High Intensity Objects (%) [1, 6]: 37%
- Population Membrane Permeable-Phenotype (%) [1, 6]: 34%
- Population Mitochondria Different-Phenotype (%) [1, 6]: 7%
- Population Mitotic Cells (%) [1, 6]: 30%
- Population Normal (%) [1, 6]: 62%
- Population Pyknosed Nuclei (%) [1, 6]: 29%
- Population Tubulin-Different-Phenotype (%) [1, 6]: 68%
- Total Cell Count [1, 6]: 162
- Population Apoptotic (%) [1, 7]: 42%
- Population Fragmented Nuclei (%) [1, 7]: 33%
- Population Healthy Nuclei (%) [1, 7]: 56%
- Population Hoechst High Intensity Objects (%) [1, 7]: 33%
- Population Membrane Permeable-Phenotype (%) [1, 7]: 9%
- Population Mitochondria Different-Phenotype (%) [1, 7]: 1%
- Population Mitotic Cells (%) [1, 7]: 57%
- Population Normal (%) [1, 7]: 66%
- Population Pyknosed Nuclei (%) [1, 7]: 10%
- Population Tubulin-Different-Phenotype (%) [1, 7]: 58%
- Total Cell Count [1, 7]: 204
- Population Apoptotic (%) [1, 8]: 95%
- Population Fragmented Nuclei (%) [1, 8]: 43%
- Population Healthy Nuclei (%) [1, 8]: 24%
- Population Hoechst High Intensity Objects (%) [1, 8]: 32%
- Population Membrane Permeable-Phenotype (%) [1, 8]: 66%
- Population Mitochondria Different-Phenotype (%) [1, 8]: 13%
- Population Mitotic Cells (%) [1, 8]: 5%
- Population Normal (%) [1, 8]: 67%
- Population Pyknosed Nuclei (%) [1, 8]: 32%
- Population Tubulin-Different-Phenotype (%) [1, 8]: 66%
- Total Cell Count [1, 8]: 92
- Population Apoptotic (%) [1, 9]: 80%
- Population Fragmented Nuclei (%) [1, 9]: 27%
- Population Healthy Nuclei (%) [1, 9]: 38%
- Population Hoechst High Intensity Objects (%) [1, 9]: 31%
- Population Membrane Permeable-Phenotype (%) [1, 9]: 19%
- Population Mitochondria Different-Phenotype (%) [1, 9]: 58%
- Population Mitotic Cells (%) [1, 9]: 19%
- Population Normal (%) [1, 9]: 68%
- Population Pyknosed Nuclei (%) [1, 9]: 33%
- Population Tubulin-Different-Phenotype (%) [1, 9]: 55%
- Total Cell Count [1, 9]: 135
- Growth Rate ([2]; 0 h, replicate number 1, timepoint 0 hours): 1
- Growth Rate ([2]; 0 h, replicate number 2, timepoint 0 hours): 0
- Growth Rate [2, 10]: 0
- Growth Rate ([2]; 6 h, replicate number 2, timepoint 6 hours): 1
- Growth Rate [2, 11]: 0
- Growth Rate [2, 12]: 0
- Growth Rate [2, 13]: 0
- Growth Rate [3, 10]: 0
- Growth Rate [3, 11]: 0
- Growth Rate [3, 12]: 0
- Growth Rate [3, 13]: 0
